Experimental data as given in ChEMBL document CHEMBL5678802, “Small-molecule p21-activated kinase inhibitor PF-3758309 is a potent inhibitor of oncogenic signaling and tumor growth” (Proc Natl Acad Sci U S A, 2010).

Tests used:
[1] = molecular target: T1, Protein kinase C gamma type (Homo sapiens, UniProt P05129); experiment: Inhibition of human PKCgamma in presence of ATP relative to control; conditions: concentration not given here
[2] = molecular target: T2, High affinity nerve growth factor receptor (Homo sapiens, UniProt P04629); experiment: Inhibition of human TRKa in presence of ATP by cellular assay
Panc1005 = experiment: Antiproliferative activity against human Panc1005 cells assessed as inhibition of cell proliferation incubated for 3 days by CellTiter-Glo Luminescent Cell Viability Assay; assay type: functional, cell-based; conditions: Panc1005, 72 h
Outline: (§1)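 Cells of each line were plated in 384-well plates on day 1 and exposed to compound from day 2 for 3 days. On day 5 all medium was aspirated. Viable cell number was read by CellTiter-Glo luminescence, which quantifies cellular ATP.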

[3] = Drug concentration in nude mouse plasma xenografted with human HCT-116 cells at 0.36 mg/kg administered via pump for 9 days by LC-MS/MS analysis; assay type: ADME, organism-based; conditions: time 9 day
[4] = Drug exposure in nude mouse xenografted with human HCT-116 cells at 1.1 to 3.3 mg/kg, sc administered for 6 days; assay type: ADME, organism-based; conditions: in vivo, dose 1.1-3.3 mg/kg, time 6 day, read-out: Drug uptake
[5] = molecular target: AMP-activated protein kinase (AMPK) alpha-1/beta-1/gamma-1 (Homo sapiens, UniProt P54619+Q13131+Q9Y478); experiment: Inhibition of human AMPK alpha1/beta1/gamma1 in presence of ATP by cellular assay; assay type: protein-complex assay
MDA-MB-468 = experiment: Antiproliferative activity against human MDA-MB-468 cells assessed as inhibition of cell proliferation incubated for 3 days by CellTiter-Glo Luminescent Cell Viability Assay; assay type: functional, cell-based; conditions: MDA-MB-468, 72 h
Outline: (§2)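 Cancer cell lines seeded in 384-well plates on day 1; compound added on day 2 and left for 3 days. On day 5 all medium was aspirated, and viable cells were quantified by CellTiter-Glo luminescence, which measures cellular ATP. Dose-dependent effects on proliferation were determined.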

[6] = molecular target: T3, Serine/threonine-protein kinase D1 (Homo sapiens, UniProt Q15139); experiment: Inhibition of human PKCmu in presence of ATP by cellular assay
T3 sequence (Q15139 whole entry): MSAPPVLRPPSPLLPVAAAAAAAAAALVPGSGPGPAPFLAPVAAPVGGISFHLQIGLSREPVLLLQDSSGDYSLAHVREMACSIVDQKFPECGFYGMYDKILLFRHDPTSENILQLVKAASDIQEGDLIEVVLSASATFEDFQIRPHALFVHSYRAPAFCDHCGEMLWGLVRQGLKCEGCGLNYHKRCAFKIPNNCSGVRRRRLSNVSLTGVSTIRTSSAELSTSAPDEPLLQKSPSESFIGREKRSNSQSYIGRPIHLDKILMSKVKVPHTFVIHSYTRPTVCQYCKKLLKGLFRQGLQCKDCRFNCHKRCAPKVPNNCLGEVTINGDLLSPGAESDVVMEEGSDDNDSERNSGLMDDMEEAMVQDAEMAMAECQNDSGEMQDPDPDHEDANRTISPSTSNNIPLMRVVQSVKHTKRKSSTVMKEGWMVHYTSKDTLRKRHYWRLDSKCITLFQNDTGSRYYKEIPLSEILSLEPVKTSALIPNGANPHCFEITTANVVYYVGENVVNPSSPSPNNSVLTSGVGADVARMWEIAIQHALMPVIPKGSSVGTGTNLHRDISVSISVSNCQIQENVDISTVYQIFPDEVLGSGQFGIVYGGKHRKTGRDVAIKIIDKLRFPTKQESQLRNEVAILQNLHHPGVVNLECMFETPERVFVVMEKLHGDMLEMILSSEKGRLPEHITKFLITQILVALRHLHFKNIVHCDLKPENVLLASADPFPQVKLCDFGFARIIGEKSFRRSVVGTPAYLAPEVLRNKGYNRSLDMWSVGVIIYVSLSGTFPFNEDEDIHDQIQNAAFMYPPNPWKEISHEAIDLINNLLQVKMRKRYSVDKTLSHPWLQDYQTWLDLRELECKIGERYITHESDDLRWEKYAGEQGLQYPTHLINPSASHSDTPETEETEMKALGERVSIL

DLD-1 = experiment: Antitumor activity against PAK4 -/+ human DLD-1 cells xenografted in nude mouse assessed as tumor growth inhibition at 20 mg/kg, po administered once daily for 9 to 18 days relative to control; assay type: functional; conditions: time 9-18 day, read-out: TGI
Outline: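 Tumor cells were implanted s.c. into the right flank of female nu/nu nude mice aged 6–8 weeks. Animals were randomized into treatment groups once tumors were established (example: day 8 postimplant, about 170 mm3, animals >22 g). Compound in 0.5% methylcellulose was given by oral gavage. Tumors were measured with calipers two to three times per week.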

SW-403 = experiment: Antiproliferative activity against human SW403 cells assessed as inhibition of cell proliferation incubated for 3 days by CellTiter-Glo Luminescent Cell Viability Assay; assay type: functional, cell-based; conditions: SW-403, 72 h; outline: as §1
[7] = molecular target: T2, High affinity nerve growth factor receptor; experiment: Inhibition of human TRKa in presence of ATP
COLO 320DM = experiment: Antiproliferative activity against human COLO 320DM cells assessed as inhibition of cell proliferation incubated for 3 days by CellTiter-Glo Luminescent Cell Viability Assay; assay type: functional, cell-based; conditions: 72 h; outline: as §2
HuP-T4 = experiment: Antiproliferative activity against human HuP-T4 cells assessed as inhibition of cell proliferation incubated for 3 days by CellTiter-Glo Luminescent Cell Viability Assay; assay type: functional, cell-based; conditions: HuP-T4, 72 h; outline: as §2
HCT-116 [8] = experiment: Antitumor activity against human HCT-116 cells xenografted in nude mouse assessed as reduction in Ki67 at 15 to 25 mg/kg administered orally twice daily by immunohistochemical analysis; assay type: functional, organism-based; conditions: dose 15-25 mg/kg, route po, time 3-6 day, TDE = time-dependent effect
[9] = molecular target: T1, Protein kinase C gamma type; experiment: Inhibition of human PKCgamma in presence of ATP by cellular assay
Panc 02.03 = experiment: Antiproliferative activity against human Panc 02.03 cells assessed as inhibition of cell proliferation incubated for 3 days by CellTiter-Glo Luminescent Cell Viability Assay; assay type: functional, cell-based; conditions: Panc 02.03, 72 h; outline: as §1
[10] = molecular target: Protein kinase C theta type (Homo sapiens, UniProt Q04759); experiment: Inhibition of human PKCtheta in presence of ATP by cellular assay
MDA-MB-415 = experiment: Antiproliferative activity against human MDA-MB-415 cells assessed as inhibition of cell proliferation incubated for 3 days by CellTiter-Glo Luminescent Cell Viability Assay; assay type: functional, cell-based; conditions: MDA-MB-415, 72 h; outline: as §2
HT-29 = experiment: Antiproliferative activity against human HT-29 cells assessed as inhibition of cell proliferation incubated for 3 days by CellTiter-Glo Luminescent Cell Viability Assay; assay type: functional, cell-based; conditions: HT-29, 72 h; outline: as §2
[11] = molecular target: Serine/threonine-protein kinase PAK 2 (Homo sapiens, UniProt Q13177); experiment: Inhibition of PAK2 (unknown origin)
[12] = molecular target: Ribosomal protein S6 kinase alpha-2 (Homo sapiens, UniProt Q15349); experiment: Inhibition of human RSK3 assessed as inhibition constant in presence of ATP
HCT-116 [13] = experiment: Induction of cell cycle arrest in human HCT-116 cells assessed as accumulation of cells at G2/M phase at 100 nM measured after 48 hrs by fluorescence activated cell sorter analysis (reference value: 19.78%); assay type: functional
A549 = experiment: cells; conditions: Homo sapiens, A549, 144 h

T2 sequence (P04629 whole entry): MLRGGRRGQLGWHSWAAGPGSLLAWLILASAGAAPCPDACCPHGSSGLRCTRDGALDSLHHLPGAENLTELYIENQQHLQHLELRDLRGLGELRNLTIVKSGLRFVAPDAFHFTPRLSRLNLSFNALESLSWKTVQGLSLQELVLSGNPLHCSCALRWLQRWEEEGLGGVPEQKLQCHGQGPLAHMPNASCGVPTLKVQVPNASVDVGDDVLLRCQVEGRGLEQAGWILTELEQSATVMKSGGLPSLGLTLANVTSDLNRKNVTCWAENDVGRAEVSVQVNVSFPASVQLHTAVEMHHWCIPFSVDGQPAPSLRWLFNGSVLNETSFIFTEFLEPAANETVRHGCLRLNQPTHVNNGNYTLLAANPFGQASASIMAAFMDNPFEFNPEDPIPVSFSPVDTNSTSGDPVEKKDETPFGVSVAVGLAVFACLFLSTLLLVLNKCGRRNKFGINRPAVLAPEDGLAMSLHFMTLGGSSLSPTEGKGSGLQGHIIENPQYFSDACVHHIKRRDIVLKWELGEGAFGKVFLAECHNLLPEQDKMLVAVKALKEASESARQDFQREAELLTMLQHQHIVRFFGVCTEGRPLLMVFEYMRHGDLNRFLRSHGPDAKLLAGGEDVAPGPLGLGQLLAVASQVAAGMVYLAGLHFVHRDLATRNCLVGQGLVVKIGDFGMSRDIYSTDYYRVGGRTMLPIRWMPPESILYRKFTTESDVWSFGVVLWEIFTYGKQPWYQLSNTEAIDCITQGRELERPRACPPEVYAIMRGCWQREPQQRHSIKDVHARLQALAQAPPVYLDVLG
Chain of Protein kinase C theta type (Q04759 whole entry): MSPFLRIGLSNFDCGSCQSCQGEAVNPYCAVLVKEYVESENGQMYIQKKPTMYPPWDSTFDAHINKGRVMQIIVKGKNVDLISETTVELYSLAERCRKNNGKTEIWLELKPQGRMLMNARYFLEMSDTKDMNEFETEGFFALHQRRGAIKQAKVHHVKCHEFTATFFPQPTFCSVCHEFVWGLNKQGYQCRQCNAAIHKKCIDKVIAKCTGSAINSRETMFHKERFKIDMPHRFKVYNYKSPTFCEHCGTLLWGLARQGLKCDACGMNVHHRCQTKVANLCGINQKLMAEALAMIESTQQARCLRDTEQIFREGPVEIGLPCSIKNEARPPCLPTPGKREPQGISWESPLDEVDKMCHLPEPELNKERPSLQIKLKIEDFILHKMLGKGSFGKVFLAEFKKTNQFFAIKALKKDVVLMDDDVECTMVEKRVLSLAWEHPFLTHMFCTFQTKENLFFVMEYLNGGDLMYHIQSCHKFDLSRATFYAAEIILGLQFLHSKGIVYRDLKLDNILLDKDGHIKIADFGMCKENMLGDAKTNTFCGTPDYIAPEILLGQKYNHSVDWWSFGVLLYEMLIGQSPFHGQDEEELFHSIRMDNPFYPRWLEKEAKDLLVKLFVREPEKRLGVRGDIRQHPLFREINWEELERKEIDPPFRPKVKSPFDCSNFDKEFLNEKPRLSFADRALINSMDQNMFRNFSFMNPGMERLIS
Chain of Serine/threonine-protein kinase PAK 2 (Q13177 whole entry): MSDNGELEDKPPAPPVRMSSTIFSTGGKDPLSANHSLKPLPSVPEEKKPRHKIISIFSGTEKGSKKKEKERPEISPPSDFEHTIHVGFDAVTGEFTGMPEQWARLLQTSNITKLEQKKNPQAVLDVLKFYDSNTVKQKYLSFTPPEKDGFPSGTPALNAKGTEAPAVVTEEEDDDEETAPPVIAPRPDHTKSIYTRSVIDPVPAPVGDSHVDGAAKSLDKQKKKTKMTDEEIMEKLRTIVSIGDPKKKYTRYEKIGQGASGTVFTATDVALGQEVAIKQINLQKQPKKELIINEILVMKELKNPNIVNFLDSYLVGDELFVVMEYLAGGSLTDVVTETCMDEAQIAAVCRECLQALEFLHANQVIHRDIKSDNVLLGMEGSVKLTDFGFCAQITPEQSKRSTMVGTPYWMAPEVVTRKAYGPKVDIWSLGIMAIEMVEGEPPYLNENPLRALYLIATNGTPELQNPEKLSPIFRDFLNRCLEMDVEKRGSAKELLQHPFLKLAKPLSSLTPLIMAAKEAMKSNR
Chain of AMP-activated protein kinase (AMPK) alpha-1/beta-1/gamma-1 (P54619 whole entry): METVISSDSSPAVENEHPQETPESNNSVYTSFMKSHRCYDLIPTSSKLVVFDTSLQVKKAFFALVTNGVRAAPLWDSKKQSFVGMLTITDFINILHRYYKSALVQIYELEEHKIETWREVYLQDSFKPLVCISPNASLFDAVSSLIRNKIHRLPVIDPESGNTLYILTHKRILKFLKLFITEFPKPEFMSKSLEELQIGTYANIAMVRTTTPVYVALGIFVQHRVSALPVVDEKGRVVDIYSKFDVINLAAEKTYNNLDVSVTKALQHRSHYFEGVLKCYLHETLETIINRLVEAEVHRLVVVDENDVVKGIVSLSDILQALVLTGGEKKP
Chain of AMP-activated protein kinase (AMPK) alpha-1/beta-1/gamma-1 (Q9Y478 whole entry): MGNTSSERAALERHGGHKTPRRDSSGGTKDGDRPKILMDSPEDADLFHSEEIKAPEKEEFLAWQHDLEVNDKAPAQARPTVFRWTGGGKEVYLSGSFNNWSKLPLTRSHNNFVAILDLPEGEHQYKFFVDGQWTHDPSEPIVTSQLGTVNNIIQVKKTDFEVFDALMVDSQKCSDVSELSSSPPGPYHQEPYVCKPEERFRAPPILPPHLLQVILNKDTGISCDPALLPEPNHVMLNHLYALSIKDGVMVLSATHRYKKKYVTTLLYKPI
Chain of AMP-activated protein kinase (AMPK) alpha-1/beta-1/gamma-1 (Q13131 whole entry): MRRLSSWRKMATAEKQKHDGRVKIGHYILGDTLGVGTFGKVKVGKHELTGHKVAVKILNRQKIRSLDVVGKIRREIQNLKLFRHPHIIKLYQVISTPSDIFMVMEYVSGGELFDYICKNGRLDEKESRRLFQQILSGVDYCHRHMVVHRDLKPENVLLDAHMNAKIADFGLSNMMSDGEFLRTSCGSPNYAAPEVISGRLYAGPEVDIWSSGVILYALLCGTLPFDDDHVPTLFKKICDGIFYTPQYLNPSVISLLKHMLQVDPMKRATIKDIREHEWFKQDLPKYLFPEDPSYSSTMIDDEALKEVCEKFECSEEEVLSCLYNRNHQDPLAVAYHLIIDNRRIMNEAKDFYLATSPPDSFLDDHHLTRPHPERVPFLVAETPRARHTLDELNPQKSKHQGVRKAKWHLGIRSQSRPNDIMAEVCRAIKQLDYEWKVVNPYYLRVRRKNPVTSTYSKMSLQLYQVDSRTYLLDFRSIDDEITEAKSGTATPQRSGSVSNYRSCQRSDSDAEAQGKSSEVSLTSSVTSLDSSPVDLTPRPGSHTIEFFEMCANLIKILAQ
Chain of Ribosomal protein S6 kinase alpha-2 (Q15349 whole entry): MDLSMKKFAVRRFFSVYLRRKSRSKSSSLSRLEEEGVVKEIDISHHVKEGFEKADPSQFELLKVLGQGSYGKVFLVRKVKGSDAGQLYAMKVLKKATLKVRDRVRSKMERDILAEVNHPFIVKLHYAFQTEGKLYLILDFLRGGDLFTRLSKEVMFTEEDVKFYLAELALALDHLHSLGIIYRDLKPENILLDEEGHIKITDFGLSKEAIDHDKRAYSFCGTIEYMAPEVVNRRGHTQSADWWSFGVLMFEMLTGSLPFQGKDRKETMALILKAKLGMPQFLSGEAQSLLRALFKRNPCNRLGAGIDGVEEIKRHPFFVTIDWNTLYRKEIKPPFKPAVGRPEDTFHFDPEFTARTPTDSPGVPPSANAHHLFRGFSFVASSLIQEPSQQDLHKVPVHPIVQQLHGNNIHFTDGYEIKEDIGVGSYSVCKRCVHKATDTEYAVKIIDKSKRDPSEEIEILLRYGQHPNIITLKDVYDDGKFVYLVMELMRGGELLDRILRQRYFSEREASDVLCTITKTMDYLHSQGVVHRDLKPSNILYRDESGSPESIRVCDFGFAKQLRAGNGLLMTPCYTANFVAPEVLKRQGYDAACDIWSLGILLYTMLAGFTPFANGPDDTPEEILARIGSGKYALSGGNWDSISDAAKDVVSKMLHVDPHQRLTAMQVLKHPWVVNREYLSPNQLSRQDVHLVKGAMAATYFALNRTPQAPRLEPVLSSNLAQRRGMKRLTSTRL

inhibition [1]: 92%
IC50 [2]: 2410 nM
IC50 (Panc1005): 67 nM
concentration at 216 h [3]: 1.7 ng/mL
concentration at 144 h [4]: 0.14 nM
IC50 [5]: 40 nM
IC50 (MDA-MB-468): 0.63 nM
IC50 [6]: 2830 nM
IC50 (SW-403): 2.2 nM
IC50 [7]: 513 nM
IC50 (COLO 320DM): 205 nM
IC50 [9]: 4740 nM
IC50 (Panc 02.03): 540 nM
IC50 [10]: 568 nM
IC50 (MDA-MB-415): 36 nM
IC50 (HT-29): 4.3 nM
IC50 [11]: 190 nM
Ki [12]: 11 nM
IC50 (A549): 27.4 nM
Compound: Cc1nc(Nc2n[nH]c3c2CN(C(=O)N[C@H](CN(C)C)c2ccccc2)C3(C)C)c2sccc2n1 [PF-03758309]
inhibition in vivo at 20 mg/kg (DLD-1): 0%
IC50 (HuP-T4): 231 nM
Activity (HCT-116 [8]): Tde
Activity (HCT-116 [13]): 23.08%
